Results taken from ChEMBL document CHEMBL1127562, “N-substituted spirosuccinimide, spiropyridazine, spiroazetidine, and acetic acid aldose reductase inhibitors derived from isoquinoline-1,3-diones. 2” (J Med Chem, 1994).
Active and inactive are the calls of the source. The rule behind the calls is not given here.

Tests used:
[1] = target: Aldo-keto reductase family 1 member B1 (Bos taurus) (UniProt P16116); test: Inhibition of aldose reductase activity in partially purified bovine lens preparation at 4*10 e-8 M
Rattus norvegicus [2] = test: Tested for in vivo inhibition of galactitol accumulation in the lens of galactose-fed rats at the dose of 24 (mg/kg/day); NS=Not significant; format: functional, organism-based; conditions: Lens of camera-type eye
Rattus norvegicus [3] = test: Tested for in vivo inhibition of galactitol accumulation in the sciatic nerve of galactose-fed rats at the dose of 24; NS=Not significant; format: functional, organism-based
In short: (§1)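 Rats were given a 20% galactose diet for 4 days, with the test compound administered in the diet. Sciatic nerve galactitol accumulation was measured, and activity is given as % inhibition at the stated daily dose (mg/kg/day). Values are mean ± SEM, n = 6 animals; p < 0.01 unless indicated. NS means no significant inhibition of polyol accumulation.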

[4] = target: Aldo-keto reductase family 1 member B1 (Bos taurus) (UniProt P16116); test: Inhibition of aldose reductase activity in partially purified bovine lens preparation at 10e-5 M
In short: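 Partially purified bovine lens aldose reductase. Reduction of DL-glyceraldehyde substrate followed spectrophotometrically. Activity expressed as average inhibition at the tested concentrations, 1×10^-5, 1×10^-6, 1×10^-7 and 4×10^-6 M as printed; IC50 in M where given.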

Rattus norvegicus [5] = test: Tested for in vivo inhibition of galactitol accumulation in the sciatic nerve of galactose-fed rats at the dose of 10.0 (mg/kg/day); NS=Not significant; format: functional, organism-based; in short: as §1
Rattus norvegicus [6] = test: Tested for in vivo inhibition of galactitol accumulation in the lens of galactose-fed rats at the dose of 54 (mg/kg/day); NS=Not significant; format: functional, organism-based; conditions: Lens of camera-type eye
Rattus norvegicus [7] = test: tTested for in vivo inhibition of galactitol accumulation in the sciatic nerve of galactose-fed rats at the dose of 54 (mg/kg/day); NS=Not significant; format: functional, organism-based
In short: (§2)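 Rats fed a 20% galactose diet for 4 days, with test compound given in the diet at the stated daily dose (mg/kg/day). Read-out is inhibition of galactitol (polyol) accumulation in sciatic nerve. Values are % inhibition, mean ± SEM of six animals; p < 0.01 unless marked (some p < 0.05). NS = no significant inhibition of polyol accumulation. Tolrestat was the reference standard.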

Rattus norvegicus [8] = test: Tested for in vivo inhibition of galactitol accumulation in the lens of galactose-fed rats at the dose of 25.0 (mg/kg/day); NS=Not significant; format: functional, organism-based; conditions: Lens of camera-type eye
Rattus norvegicus [9] = test: Tested for in vivo inhibition of galactitol accumulation in the sciatic nerve of galactose-fed rats. at the dose of 25.0 (mg/kg/day); NS=Not significant; format: functional, organism-based; in short: as §2
Rattus norvegicus [10] = test: Tested for in vivo inhibition of galactitol accumulation in the sciatic nerve of galactose-fed rats at the dose of 85 (mg/kg/day); format: functional; in short: as §2
Rattus norvegicus [11] = test: Tested for in vivo inhibition of galactitol accumulation in the lens of galactose-fed rats at the dose of 85 (mg/kg/day); format: functional, Lens of camera-type eye
In short: (§3)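 Galactosemic rats were fed 20% galactose for 4 days, with the compound mixed into the diet. […] galactitol accumulation was measured, and activity is given as % inhibition at the stated daily dose (mg/kg/day). Values are mean ± SEM of six animals; p < 0.01 unless indicated. NS means no significant inhibition of polyol accumulation.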

Rattus norvegicus [12] = test: Tested for in vivo inhibition of galactitol accumulation in the lens of galactose-fed rats at the dose of 26.8 (mg/kg/day); NS=Not significant; format: functional, organism-based; conditions: Lens of camera-type eye
Rattus norvegicus [13] = test: Tested for in vivo inhibition of galactitol accumulation in the sciatic nerve of galactose-fed rats at the dose of 26.8 (mg/kg/day); format: functional; in short: as §1
Rattus norvegicus [14] = test: Tested for in vivo inhibition of galactitol accumulation in the sciatic nerve of galactose-fed rats at the dose of 24.5 (mg/kg/day); format: functional; in short: as §1
Rattus norvegicus [15] = test: Tested for in vivo inhibition of galactitol accumulation in the lens of galactose-fed rats at the dose of 24.5 (mg/kg/day); NS=Not significant; format: functional, organism-based; conditions: Lens of camera-type eye
Rattus norvegicus [16] = test: Tested for in vivo inhibition of galactitol accumulation in the sciatic nerve of galactose-fed rats at the dose of 22 (mg/kg/day); NS=Not significant; format: functional, organism-based; in short: as §1
Rattus norvegicus [17] = test: Tested for in vivo inhibition of galactitol accumulation in the lens of galactose-fed rats at the dose of 22 (mg/kg/day); NS=Not significant; format: functional, organism-based; conditions: Lens of camera-type eye
Rattus norvegicus [18] = test: Tested for in vivo inhibition of galactitol accumulation in the sciatic nerve of galactose-fed rats at the dose of 24.1 (mg/kg/day); NS=Not significant; format: functional, organism-based; in short: as §1
Rattus norvegicus [19] = test: Tested for in vivo inhibition of galactitol accumulation in the lens of galactose-fed rats at the dose of 24.1 (mg/kg/day); NS=Not significant; format: functional, organism-based; conditions: Lens of camera-type eye
Rattus norvegicus [20] = test: Tested for in vivo inhibition of galactitol accumulation in the lens of galactose-fed rats at the dose of 24.8 (mg/kg/day); NS=Not significant; format: functional, organism-based; conditions: Lens of camera-type eye
Rattus norvegicus [21] = test: Tested for in vivo inhibition of galactitol accumulation in the sciatic nerve of galactose-fed rats at the dose of 24.8 (mg/kg/day); NS=Not significant; format: functional, organism-based; in short: as §1
Rattus norvegicus [22] = test: Tested for in vivo inhibition of galactitol accumulation in the lens of galactose-fed rats at the dose of 55.4 (mg/kg/day); NS=Not significant; format: functional, organism-based; conditions: Lens of camera-type eye; in short: as §3
Rattus norvegicus [23] = test: Tested for in vivo inhibition of galactitol accumulation in the sciatic nerve of galactose-fed rats at the dose of 55.4 (mg/kg/day); NS=Not significant; format: functional, organism-based; in short: as §2
Rattus norvegicus [24] = test: Tested for in vivo inhibition of galactitol accumulation in the sciatic nerve of galactose-fed rats at the dose of 48 (mg/kg/day); format: functional; in short: as §2
Rattus norvegicus [25] = test: Tested for in vivo inhibition of galactitol accumulation in the lens of galactose-fed rats at the dose of 48 (mg/kg/day); NS=Not significant; format: functional, organism-based; conditions: Lens of camera-type eye
Rattus norvegicus [26] = test: Tested for in vivo inhibition of galactitol accumulation in the lens of galactose-fed rats at the dose of 46.1 (mg/kg/day); NS=Not significant; format: functional, organism-based; conditions: Lens of camera-type eye
Rattus norvegicus [27] = test: Tested for in vivo inhibition of galactitol accumulation in the sciatic nerve of galactose-fed rats at the dose of 46.1 (mg/kg/day); NS=Not significant; format: functional, organism-based; in short: as §1
Rattus norvegicus [28] = test: Tested for in vivo inhibition of galactitol accumulation in the sciatic nerve of galactose-fed rats at the dose of 1.1 (mg/kg/day); NS=Not significant

O=C(O)CC1C(=O)N(Cc2nc3cc(C(F)(F)F)ccc3s2)C(=O)c2ccccc21 (configuration not stated) was tested, and the inhibition [1] was 65%, the inhibition (Rattus norvegicus [2]) was “inactive” and the inhibition (Rattus norvegicus [3]) was “inactive”.

With O=C1CC2(C(=O)N1CC(F)(F)F)C(=O)N(Cc1ccc(Br)cc1F)C(=O)c1ccccc12 (configuration not stated) the inhibition [4] was “inactive” and the inhibition (Rattus norvegicus [5]) was “inactive”.

In the case of O=C1CC2(N1)C(=O)N(Cc1ccc(Br)cc1F)C(=O)c1ccc(F)cc12 (configuration not stated), the inhibition (Rattus norvegicus [6]) is reported as “inactive” and the inhibition (Rattus norvegicus [7]) is reported as “inactive”.

In the case of O=C(O)CC1C(=O)N(Cc2ccc(Br)cc2F)C(=O)c2ccc(Cl)cc21 (configuration not stated), the inhibition [1] is reported as 57%, the inhibition (Rattus norvegicus [8]) is reported as “inactive” and the inhibition (Rattus norvegicus [9]) is reported as “inactive”.

In the case of COC(=O)NC(=O)CC1C(=O)N(C)C(=O)c2ccccc21 (configuration not stated), the inhibition [4] is reported as 61%, the Inhibition (Rattus norvegicus [10]) is reported as 59% and the Inhibition (Rattus norvegicus [11]) is reported as 37%. The inhibition (Rattus norvegicus [12]) was “inactive” and the Inhibition (Rattus norvegicus [13]) was 21%.

For CCOC(=O)NC(=O)CC1C(=O)N(C)C(=O)c2ccc(Cl)cc21 (configuration not stated), the inhibition [4] was “inactive”, the Inhibition (Rattus norvegicus [14]) was 21% and the inhibition (Rattus norvegicus [15]) was “inactive”.

COc1c(CC(=O)O)c2ccccc2c(=O)n1Cc1ccc(Br)cc1F was tested, and the inhibition (Rattus norvegicus [16]) was “inactive” and the inhibition (Rattus norvegicus [17]) was “inactive”.

In the case of CONC(=O)CC1C(=O)N(Cc2ccc(Br)cc2F)C(=O)c2ccccc21 (configuration not stated), the inhibition [4] is reported as 45%, the inhibition (Rattus norvegicus [18]) is reported as “inactive” and the inhibition (Rattus norvegicus [19]) is reported as “inactive”.

For CCNC(=O)CC1C(=O)N(Cc2ccc(Br)cc2F)C(=O)c2ccccc21 (configuration not stated), the inhibition [4] was “inactive”, the inhibition (Rattus norvegicus [20]) was “inactive” and the inhibition (Rattus norvegicus [21]) was “inactive”.

In the case of O=C1c2ccccc2C2(CC(=O)N(NS(=O)(=O)C(F)(F)F)C2=O)C(=O)N1Cc1ccc(Br)cc1F (configuration not stated), the inhibition [4] is reported as “inactive”, the inhibition (Rattus norvegicus [22]) is reported as “inactive” and the inhibition (Rattus norvegicus [23]) is reported as “inactive”.

For COC(=O)NC(=O)CC1C(=O)N(Cc2ccc(Br)cc2F)C(=O)c2ccccc21 (configuration not stated), the inhibition [4] was 84%, the Inhibition (Rattus norvegicus [24]) was 96% and the inhibition (Rattus norvegicus [25]) was “inactive”.

COc1ccc2c(c1)C(=O)N(Cc1ccc(Br)cc1F)C(=O)C2CC(=O)O (configuration not stated) was tested, and the inhibition [1] was 61%, the inhibition (Rattus norvegicus [26]) was “inactive” and the inhibition (Rattus norvegicus [27]) was “inactive”.

CCN1C(=O)CC2(C(=O)N(C)C(=O)c3ccc(Cl)cc32)C1=O (configuration not stated) was tested, and the inhibition [4] was “inactive” and the inhibition (Rattus norvegicus [28]) was “inactive”.
